Assay results published in paper PMC2916634 (Biochemistry, 2010).
Changes are numbered by the printed parent chain. Numbers in names are those of the source. One block for each molecule: values may come before it. Ends that are not written are not given here. Me3 = Me3: trimethyl-lysine (trimethylated lysine)

B1: V1617A: MLL PHD3 with V1617 mutated to alanine (protein)
chain: AKGNFCPLCDKCYDDDDYESKMMQCGKCDRWVHSKCENLSDEMYEILSNLPESAAYTCVNCTERH
modifications: left off: GST, end not stated, cleaved
B2: Y1619A: MLL PHD3 with Y1619 mutated to alanine (protein)
chain: B1 chain with A54V, Y56A
modifications: left off: GST, end not stated, cleaved
B3: CYP33 RRM domain (T3-K83), wild type (domain or fragment, human, UniProt Q9UNP9 3-83, looked up)
chain: TTKRVLYVGGLAEEVDDKVLHAAFIPFGDITDIQIPLDYETEKHRGFAFVEFELAEDAAAAIDNMNESELFGRTIRVNLAK
B4: F49A (protein)
chain: B3 chain with F47A
modifications: left off: GST, end not stated, cleaved
B5: CYP33 RRM: RRM domain of CYP33 spanning residues T3−K83 (protein)
chain: B3 chain
modifications: left off: GST, end not stated, cleaved
B6: R47A (protein)
chain: B3 chain with R45A
modifications: left off: GST, end not stated, cleaved
B7: K45A (protein)
chain: B3 chain with K43A
modifications: left off: GST, end not stated, cleaved
B8: L39A (protein)
chain: B3 chain with L37A
modifications: left off: GST, end not stated, cleaved
B9: MLL PHD3 Y1619A mutant (domain or fragment, human, UniProt Q03164 1564-1628, looked up)
chain: B1 chain with A54V, Y56A
B10: CYP33 RRM L39A mutant (domain or fragment, human, UniProt Q9UNP9 3-83, looked up)
chain: B3 chain with L37A
B11: MLL PHD3 W1594A mutant (domain or fragment, human, UniProt Q03164 1564-1628, looked up)
chain: B1 chain with W31A, A54V
B12: MLL PHD3 (third PHD finger of MLL), wild type (domain or fragment, human, UniProt Q03164 1564-1628, looked up)
chain: B1 chain with A54V
B13: CYP33 RRM F49A mutant (domain or fragment, human, UniProt Q9UNP9 3-83, looked up)
chain: B3 chain with F47A

Assays:
[1] = test system: HOXA9; test: Q-RT-PCR of HOXA9 expression in HEK293T cells; format: cell-based; conditions: 48 h after transfection, normalized to β2M, vs empty vector
Method in brief: (§1)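 HEK293T cells transfected with Lipofectamine 2000 using pCEP4 empty vector, FLAG-tagged wild-type CYP33 or PPIase-dead CYP33 (R191A/F196A). At 48 h, RNA extracted with Trizol and reverse-transcribed. qPCR run in triplicate. cDNA levels normalized to β2M by the comparative Ct method.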

[2] = test system: HOXC8; test: Q-RT-PCR of HOXC8 expression in HEK293T cells; format: cell-based; conditions: 48 h after transfection, normalized to β2M, vs empty vector
Method in brief: as §1

[3] = test system: C-MYC; test: Q-RT-PCR of C-MYC expression in HEK293T cells; format: cell-based; conditions: 48 h after transfection, normalized to β2M, vs empty vector
Method in brief: as §1

[4] = test system: CDKN1B; test: Q-RT-PCR of CDKN1B expression in HEK293T cells; format: cell-based; conditions: 48 h after transfection, normalized to β2M, vs empty vector
Method in brief: as §1

[5] = test system: CDKN1B promoter; test: Chromatin immunoprecipitation at CDKN1B promoter in HEK293T cells; format: cell-based; conditions: ChIP, 48 h after transfection, CYP33 overexpression vs empty vector
Method in brief: (§2)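 HEK293T cells transfected with empty vector or pCEP4-CYP33 by lipofectamine, then formalin-fixed at 48 h. Chromatin immunoprecipitated with anti-histone H3, anti-H3K4me3, anti-acetyl-H3 (K9/K14) or IgG control antibodies. Recovered DNA quantified by qPCR at MLL target gene promoters. Fold occupancy normalized to input DNA.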

[6] = test system: HOXC8 promoter; test: Chromatin immunoprecipitation at HOXC8 promoter in HEK293T cells; format: cell-based; conditions: ChIP, 48 h after transfection, CYP33 overexpression vs empty vector
Method in brief: as §2

[7] = target: PHD3−CYP33 RRM complex (PHD3 saturated with CYP33 RRM) (human, UniProt Q03164 1564-1628; Q9UNP9 3-83); test: ITC
[8] = target: B12; test: ITC
[9] = 15N−1H HSQC structural integrity of mutants; format: physicochemical; conditions: 15N−1H HSQC of mutant vs wild type, 30 °C, pH 6.9
[10] = target: MLL PHD3 V1617A mutant (human, UniProt Q03164 1564-1628, V1617A); test: ITC
[11] = test system: PHD3; conditions: yeast two-hybrid assay, co-immunoprecipitation, and GST pull-down; cited from earlier work
[12] = target: W1594A PHD3 (Homo sapiens, UniProt Q03164, W1594A); test: ITC binding to PHD3 W1594A mutant
W1594A PHD3, sequence (Q03164 1564-1628 W1594A): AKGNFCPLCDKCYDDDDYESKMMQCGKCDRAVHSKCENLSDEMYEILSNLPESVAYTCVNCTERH

[13] = target: PHD3 (MLL PHD3, wild-type) (Homo sapiens, UniProt Q03164); test: ITC binding of H3K4me3 peptide or CYP33 RRM; conditions: CYP33 RRM Ala mutant to wild-type PHD3
PHD3 (MLL PHD3, wild-type), sequence (Q03164 1564-1628): as the sequence (Q03164 1564-1628 W1594A) above, with A31W counted along it

[14] = target: B3; test: ITC

Molecule: CYP33 mutant (R191A/F196A)
- HOXA9 expression [1]: no longer downregulated
- HOXC8 expression [2]: no longer downregulated
- C-MYC expression [3]: no longer downregulated
- CDKN1B expression [4]: no longer downregulated

Molecule: CYP33: Human nuclear Cyclophilin33, full-length; FLAG-tagged wild-type expressed from pCEP4 plasmid in HEK293T cells
- HOXA9 expression [1]: markedly downregulated
- HOXC8 expression [2]: markedly downregulated
- H3K4me3 mark [5]: reduced
- H3 acetylation level (K9 and K14) [5]: reduced
- histone H3 density [5]: increase
- C-MYC expression [3]: markedly downregulated
- H3K4me3 mark [6]: reduced
- histone H3 density [6]: increase
- CDKN1B expression [4]: markedly downregulated

- fold increase in Kd against PHD3 alone [7]: ~5.7 fold
- stoichiometry N [8]: 1
Molecule: ARTK(Me3)QTARKSTGGKAY (not fully specified) [Histone H3 peptide (residues 1-15) trimethylated at K4]

Molecule: B1
- effect of mutation on structure [9]: does not affect the structural stability of PHD3

Molecule: B2
- effect of mutation on structure [9]: disruption of the overall fold

Molecule: B3
- fold decrease in affinity against wild-type PHD3 [10]: ~6.2 fold

Molecule: B4
- effect of mutation on structure [9]: without disrupting the structure

Molecule: B5
- interaction with PHD3 [11]: interacts
- Kd ([12]; 25 °C, pH 7.2, CYP33 RRM to W1594A PHD3): 19.6 µM
- fold weaker Kd vs wild-type PHD3 ([12]; CYP33 RRM to W1594A PHD3): ~1.3 fold

Molecule: B6
- interaction with PHD3 [13]: did not abrogate the interaction

Molecule: B7
- interaction with PHD3 [13]: did not abrogate the interaction

Molecule: B8
- effect of mutation on structure [9]: without disrupting the structure

Molecule: B9
- binding result [14]: binds

Molecule: B10
- fold decrease in affinity against wild-type CYP33 RRM [8]: ~4.3 fold

Molecule: B11
- Kd [14]: 19.6 µM

Molecule: B12
- Kd [14]: 14.7 µM

Molecule: B13
- fold decrease in affinity against wild-type CYP33 RRM [8]: ~14 fold
